“And” between values parts separate entries of the source, which are not always exact repeats. Equal entries are not always repeated.
Key:
Type in all cases: toxicity, cell-based
Fibroblast = assay: Multiplex assay against human fibroblast
Method in brief: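 Per cents of healthy-nucleus cells form the tubulin, mitochondrial-mass and membrane-permeability phenotype values. Live cells were stained at seeding with Hoechst33342, BioTracker Green Microtubule Cytoskeleton Dye, MitoTracker Red and Annexin V Alexa Fluor 680. After compound addition they were imaged on a CQ1 microscope at 37°C and 5% CO2, and CellPathfinder machine-learning gating split them into Hoechst high-intensity objects or normal cells, normal cells into healthy, pyknosed or fragmented nuclei, and pyknosed cells into mitotic or apoptotic.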

HEK-293T = assay: Incucyte cell viability with HEK293T; details: human, 10 µM, compound concentration 10 uM; note: filed as whole numbers so only -1 and 0 and 1 occur
U2OS = assay: Incucyte cell viability with U2OS; details: human, 10 µM, compound concentration 10 uM; note: filed as whole numbers so only -1 and 0 and 1 occur
[1] = 12 h, 1 µM, compound concentration 1 uM, replicate 1
[2] = 12 h, 1 µM, compound concentration 1 uM, replicate 2
[3] = 12 h, 10 µM, compound concentration 10 uM, replicate 1
[4] = 12 h, 10 µM, compound concentration 10 uM, replicate 2
[5] = 24 h, 1 µM, compound concentration 1 uM, replicate 1
[6] = 24 h, 1 µM, compound concentration 1 uM, replicate 2
[7] = 24 h, 10 µM, compound concentration 10 uM, replicate 1
[8] = 24 h, 10 µM, compound concentration 10 uM, replicate 2
[9] = 48 h, 1 µM, compound concentration 1 uM, replicate 1
[10] = 48 h, 1 µM, compound concentration 1 uM, replicate 2
[11] = 48 h, 10 µM, compound concentration 10 uM, replicate 1
[12] = 48 h, 10 µM, compound concentration 10 uM, replicate 2
[13] = 0 h, replicate number 1, timepoint 0 hours
[14] = 6 h, replicate number 1, timepoint 6 hours
[15] = 12 h, replicate number 1, timepoint 12 hours
[16] = 18 h, replicate number 1, timepoint 18 hours
[17] = 24 h, replicate number 1, timepoint 24 hours

## CS(=O)(=O)N1CCCC(NC(=O)[C@H](CCC2CCCCC2)NC(=O)c2ccc(CNC(=O)c3cnc4ccccn34)cc2)C1 (stereo partly specified) [SR-302]
Fibroblast; [1]
  Population Apoptotic (%): 63% [middle of 4 runs]
  Population Fragmented Nuclei (%): 16% and 17% and 20%
  Population Healthy Nuclei (%): 42% [middle of 4 runs]
  Population Hoechst High Intensity Objects (%): 15% [middle of 4 runs]
  Population Membrane Permeable-Phenotype (%): 31% and 23%
  Population Mitochondria Different-Phenotype (%): 10% [middle of 4 runs]
  Population Mitotic Cells (%): 42% [middle of 4 runs]
  Population Normal (%): 85% and 84% and 80% and 87%
  Population Pyknosed Nuclei (%): 55% and 40% and 41%
Fibroblast; [2]
  Population Apoptotic (%): 40% and 33% and 20%
  Population Healthy Nuclei (%): 81% [middle of 4 runs]
  Population Membrane Permeable-Phenotype (%): 0% and 7% and 2%
  Population Mitochondria Different-Phenotype (%): 6% and 7% and 9%
  Population Mitotic Cells (%): 60% and 66% and 80%
  Population Normal (%): 75% and 93% and 83% and 97%
  Population Pyknosed Nuclei (%): 12% [middle of 4 runs]
  Total Cell Count: 84 and 98 and 59
Fibroblast; [3]
  Population Apoptotic (%): 56% [middle of 4 runs]
  Population Fragmented Nuclei (%): 26% [middle of 4 runs]
  Population Healthy Nuclei (%): 20% and 32% and 52%
  Population Hoechst High Intensity Objects (%): 11% and 19% and 9%
  Population Membrane Permeable-Phenotype (%): 20% [middle of 4 runs]
  Population Mitotic Cells (%): 48% [middle of 4 runs]
  Population Normal (%): 88% and 80% and 91%
  Population Pyknosed Nuclei (%): 51% [middle of 4 runs]
  Population Tubulin-Different-Phenotype (%): 86% [middle of 4 runs]
  Total Cell Count: 137 [middle of 4 runs]
Fibroblast; [4]
  Population Apoptotic (%): 71% [middle of 4 runs]
  Population Healthy Nuclei (%): 34% and 80% and 83%
  Population Membrane Permeable-Phenotype (%): 18% and 23% and 11%
  Population Normal (%): 66% and 92% and 93% and 96%
  Population Pyknosed Nuclei (%): 17% and 7% and 9%
  Population Tubulin-Different-Phenotype (%): 91% [middle of 4 runs]
  Total Cell Count: 77 [middle of 4 runs]
Fibroblast; [5]
  Population Apoptotic (%): 72% [middle of 4 runs]
  Population Fragmented Nuclei (%): 25% [middle of 4 runs]
  Population Healthy Nuclei (%): 51% [middle of 4 runs]
  Population Hoechst High Intensity Objects (%): 17% [middle of 4 runs]
  Population Mitochondria Different-Phenotype (%): 7% [middle of 4 runs]
  Population Mitotic Cells (%): 40% [middle of 4 runs]
  Population Normal (%): 85% and 77% and 82% and 83%
  Population Pyknosed Nuclei (%): 28% [middle of 4 runs]
Fibroblast; [6]
  Population Membrane Permeable-Phenotype (%): 0% and 5% and 1%
  Population Mitochondria Different-Phenotype (%): 6% and 8% and 4%
  Population Mitotic Cells (%): 66% [middle of 4 runs]
  Population Normal (%): 76% and 95%
  Total Cell Count: 97 [middle of 4 runs]
Fibroblast; [7]
  Population Apoptotic (%): 57% [middle of 4 runs]
  Population Fragmented Nuclei (%): 24% [middle of 4 runs]
  Population Healthy Nuclei (%): 37% and 27% and 59%
  Population Hoechst High Intensity Objects (%): 10% [middle of 4 runs]
  Population Mitotic Cells (%): 51% [middle of 4 runs]
  Population Normal (%): 100% and 89% and 80% and 92%
  Population Pyknosed Nuclei (%): 51% [middle of 4 runs]
  Population Tubulin-Different-Phenotype (%): 82% [middle of 4 runs]
Fibroblast; [8]
  Population Apoptotic (%): 55% [middle of 4 runs]
  Population Membrane Permeable-Phenotype (%): 16% [middle of 4 runs]
  Population Mitochondria Different-Phenotype (%): 75% [middle of 4 runs]
  Population Mitotic Cells (%): 45% [middle of 4 runs]
  Population Normal (%): 62% and 88% and 95% and 94%
  Population Pyknosed Nuclei (%): 24% and 15% and 13%
  Population Tubulin-Different-Phenotype (%): 72% [middle of 4 runs]
  Total Cell Count: 88 [middle of 4 runs]
Fibroblast; [9]
  Population Apoptotic (%): 58% and 70% and 55%
  Population Fragmented Nuclei (%): 42% and 31% and 22%
  Population Healthy Nuclei (%): 40% and 46% and 52%
  Population Hoechst High Intensity Objects (%): 18% and 24% and 20%
  Population Membrane Permeable-Phenotype (%): 14% and 36% and 20%
  Population Mitochondria Different-Phenotype (%): 7% and 13% and 5%
  Population Mitotic Cells (%): 41% and 30% and 44%
  Population Normal (%): 81% and 75% and 79%
  Population Pyknosed Nuclei (%): 17% and 21% and 24%
  Population Tubulin-Different-Phenotype (%): 42% and 59% and 28%
  Total Cell Count: 86 and 62 and 93
Fibroblast; [10]
  Population Fragmented Nuclei (%): 19% and 14% and 23%
  Population Healthy Nuclei (%): 79% and 82% and 72%
  Population Hoechst High Intensity Objects (%): 13% and 8% and 15%
  Population Membrane Permeable-Phenotype (%): 9% and 7%
  Population Mitochondria Different-Phenotype (%): 0% and 4%
  Population Normal (%): 86% and 91% and 84%
  Total Cell Count: 105 and 83 and 107
Fibroblast; [11]
  Population Apoptotic (%): 53% and 87% and 50%
  Population Fragmented Nuclei (%): 31% and 64% and 30%
  Population Healthy Nuclei (%): 47% and 22% and 30%
  Population Hoechst High Intensity Objects (%): 27% and 36% and 28%
  Population Mitochondria Different-Phenotype (%): 33% and 50% and 53%
  Population Normal (%): 72% and 63% and 71%
  Population Tubulin-Different-Phenotype (%): 70% and 64% and 92%
  Total Cell Count: 87 and 97 and 118
Fibroblast; [12]
  Population Apoptotic (%): 66% and 44%
  Population Fragmented Nuclei (%): 35% and 26% and 27%
  Population Healthy Nuclei (%): 60% and 65% and 62%
  Population Membrane Permeable-Phenotype (%): 7% and 5%
  Population Mitochondria Different-Phenotype (%): 37% and 45%
  Population Mitotic Cells (%): 33% and 55%
  Population Normal (%): 98% and 90%
  Population Pyknosed Nuclei (%): 4% and 7% and 10%
  Population Tubulin-Different-Phenotype (%): 91% and 93% and 96%
  Total Cell Count: 133 and 139
HEK-293T; [13]
  Growth Rate: 0
HEK-293T; [14]
  Growth Rate: 0
HEK-293T; [15]
  Growth Rate: 0
HEK-293T; [16]
  Growth Rate: 0
HEK-293T; [17]
  Growth Rate: 0
U2OS; [13]
  Growth Rate: 0
U2OS; [14]
  Growth Rate: 1
U2OS; 6 h, replicate number 2, timepoint 6 hours
  Growth Rate: 0
U2OS; [15]
  Growth Rate: 0
U2OS; [16]
  Growth Rate: 0
U2OS; 18 h, replicate number 2, timepoint 18 hours
  Growth Rate: 1
U2OS; [17]
  Growth Rate: 0

Reference: ChEMBL document CHEMBL4689842, “EUbOPEN Chemogenomics Library wave 1” (2021)
